High-throughput results: PubChem BioAssay, Broad Institute
Only some compounds are listed: those with a hit (about 3.5% of all), similar ones and a draw of the others.
ERAP1 HTS inh – inhibitors of human ERAP1 aminopeptidase; recombinant ERAP1, Leu-AMC fluorescence, 60 min; inhibition, % at 10.7 µM; 340,000 tested, 0.15% active;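 active = mean replicate inhibition of at least 30%, or all replicates individually reaching that 30% level; inactive = mean below 30% and not every replicate reaching it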
Target sequence (Q9NZ08 whole entry, looked up): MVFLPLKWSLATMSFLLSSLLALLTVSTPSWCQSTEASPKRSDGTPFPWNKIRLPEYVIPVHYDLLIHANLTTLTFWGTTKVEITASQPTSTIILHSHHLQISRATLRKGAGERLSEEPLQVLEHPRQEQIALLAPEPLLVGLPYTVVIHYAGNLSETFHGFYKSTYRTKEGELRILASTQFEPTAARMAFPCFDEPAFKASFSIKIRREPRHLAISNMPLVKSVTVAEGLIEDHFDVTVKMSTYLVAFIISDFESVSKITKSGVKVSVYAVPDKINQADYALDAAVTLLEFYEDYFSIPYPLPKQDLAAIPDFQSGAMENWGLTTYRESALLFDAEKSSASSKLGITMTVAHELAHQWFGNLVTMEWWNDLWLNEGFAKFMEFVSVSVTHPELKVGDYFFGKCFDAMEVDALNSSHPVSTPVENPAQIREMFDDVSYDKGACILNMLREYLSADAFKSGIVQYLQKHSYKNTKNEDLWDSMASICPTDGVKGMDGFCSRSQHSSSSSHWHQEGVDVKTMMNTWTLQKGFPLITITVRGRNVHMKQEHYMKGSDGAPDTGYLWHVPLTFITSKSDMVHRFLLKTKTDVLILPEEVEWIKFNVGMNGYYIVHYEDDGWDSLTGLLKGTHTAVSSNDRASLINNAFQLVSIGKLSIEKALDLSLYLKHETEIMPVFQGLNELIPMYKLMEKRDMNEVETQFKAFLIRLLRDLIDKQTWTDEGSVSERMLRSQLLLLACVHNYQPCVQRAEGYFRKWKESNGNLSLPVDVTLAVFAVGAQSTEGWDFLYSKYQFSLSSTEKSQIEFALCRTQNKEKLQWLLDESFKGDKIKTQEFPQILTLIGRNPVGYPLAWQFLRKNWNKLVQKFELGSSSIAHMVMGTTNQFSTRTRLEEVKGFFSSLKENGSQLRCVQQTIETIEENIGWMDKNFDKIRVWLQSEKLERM
MITF act – MITF TRPM1 promoter activation in melanoma cells; activation, % at 12.5 µM; SK-MEL-5 TRPM1-promoter luciferase, 24 h; % of positive control, neutral wells = 0; 300,000 tested, 0.75% active;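 active = mean activation of at least 80% with every replicate also reaching 80%; inconclusive = mean reaches 80% but some replicate falls short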
esBAF inh – SWI/SNF esBAF complex inhibition. 350,000 tested, 2% active. reporter increase, % at 12.5 µM. mouse ES cells, Bmi1-luciferase knock-in reporter, 24 h; 100% = twice the neutral-well signal; in the data active = activation above about 40%; inconclusive = no clear call, values can overlap the other calls;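 note: a rise in the Bmi1 reporter signal indicates esBAF inhibition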
Cneo AK release – causes C. neoformans cell lysis. adenylate kinase release luminescence, 4 h; normalised: neutral wells 0, clomiphene wells 100. lysis activity, % at 15 µM. 360,000 tested, 0.2% active;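 active = mean lysis activity across replicates of at least 80%, whatever share of replicates individually reach that level; inactive = mean lysis activity below 80%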
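Assay system: Cryptococcus neoformans yeast cells / Dosing: single-point compound dose / Timing: 4 h at 37 °C static, read 1 h later / Measured by: luminescence of released adenylate kinase using an AK detection reagent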
Wnt act – activators of Wnt/beta-catenin signaling; Wnt/beta-catenin reporter cell assay, activator, plate reader; activation, % at 9.35 µM; 300,000 tested, 1.2% active; AID 743398; in the data active = activation above about 30%, passing the limit was not always enough; inconclusive = no clear call, values can overlap the other calls
Env fusion inh – HIV envelope-mediated fusion inhibition. HeLa-JRFL Env/CEM21 cell fusion, luciferase. inhibition, % at 12.3 µM. 360,000 tested, 1.1% active;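 active = mean replicate inhibition score of at least 50 and every replicate individually at or above 50; inconclusive = only one of the two criteria met; inactive = mean below 50 and not all replicates reaching 50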
A number is an active result; i = inactive; ? = inconclusive; nt = not tested or not shown; [ ] = another dose, or the depositor's remark.

SMILES	ERAP1 HTS inh	MITF act	esBAF inh	Cneo AK release	Wnt act	Env fusion inh
O=C(NCc1ccccc1)c1ccccc1	i	i	i	i	i	nt
O=C(C[C@@H]1CC[C@@H](NC(=O)c2cccnc2)[C@@H](CO)O1)NCCN1CCCCC1	i	nt	i	93	nt	i
C[C@H](CO)N1C[C@H](C)[C@H](CN(C)S(=O)(=O)c2ccc(F)cc2)Oc2cc(Br)ccc2S1(=O)=O	i	nt	i	i	nt	77[16.7 µM]
CCCNC(=O)C[C@@H]1C[C@@H]2c3cc(NC(=O)Cc4ccncc4)ccc3O[C@@H]2[C@H](CO)O1	nt	nt	i	i	nt	91.1[16.7 µM]
CCOc1ccccc1C(=O)NC(C(=O)OCC(=O)NNC(=O)c1cccs1)C(C)C (centres undefined)	i	nt	i	i	i	i
CCc1cccc(NC(=O)CSc2nc(C)cs2)c1	i	nt	82	i	i	i
CC[C@@]1(C(=O)OC)N[C@H](CN(C)C(=O)Nc2ccc(OC)cc2)[C@@H]2C(=O)N(Cc3ccccc3)C(=O)[C@@H]21	nt	i	i	i	i	70
CCn1c(O)c(/C=C2\C=Nc3ccccc32)sc1=Nc1ccc(C)cc1	i	i	i	i	i	nt
CCc1c(C)nc2cc(-c3cccc(Br)c3)[nH]n2c1=O	i	nt	56	i	36	i
Cc1ccc(CONC(=O)c2cccc(C)c2)cc1	i	i	i	i	i	i
Cc1ccc(NC(=O)CCc2c(C)nn(-c3ccc(N4CCCCC4)nn3)c2C)cc1F	i	i	69	i	i	i
COc1ccc(CN(C)C[C@@H]2Oc3ccc(NC(=O)C4CC4)cc3C(=O)N([C@@H](C)CO)C[C@H]2C)cc1	i	nt	i	92	nt	i
C[C@@H]1CN([C@H](C)CO)C(=O)c2cccc(NS(=O)(=O)c3ccc(Cl)cc3)c2O[C@H]1CN(C)S(=O)(=O)c1ccc(F)cc1	nt	nt	i	i	nt	i
O=C1CCCCC1C(=O)c1cn(-c2ccc(Cl)c(Cl)c2)nn1 (centres undefined)	i	i	63	i	i	i
CC(C)C(=O)Nc1ccc2c(c1)C(=O)N(C)[C@@H]1CC[C@H](CC(=O)NCc3ccccc3)O[C@@H]1CO2	i	nt	i	i	nt	i
C[C@H]1CN([C@@H](C)CO)C(=O)c2cc(NC(=O)CCC(F)(F)F)ccc2O[C@@H]1CN(C)S(=O)(=O)c1ccc(F)cc1	i	nt	i	i	nt	i
Cc1cccc(-n2cnc(C(=O)O)c2)n1	i	i	i	i	i	i
CCOC(=O)c1cnc(SCc2ccccc2)nc1N	nt	107.2	78.8	i	nt	i
CC(C)NC(=O)Nc1ccc2c(c1)C(=O)N([C@@H](C)CO)C[C@@H](C)[C@@H](CN(C)C(=O)CCC(F)(F)F)OCCCC[C@@H](C)O2	i	nt	nt	i	nt	86[16.7 µM]
N#Cc1ccccc1OCC(=O)NC(=O)NCc1ccco1	i	116	nt	nt	i	i
CO[C@H]1CC[C@@H]2CCOc3c(C#N)cccc3C(=O)N(C)C[C@@H](OC)[C@@H](C)C(=O)N(C)C[C@@H]1O2	i	nt	i	85	nt	i
COc1cccc(-c2ccc(C3[C@H]4CNC[C@@H]3N4S(=O)(=O)c3cccc(Cl)c3)cc2)c1 (some centres undefined)	i	nt	nt	nt	nt	nt
CCCCN(CCCC)Cc1ccc(C(=O)NN)o1	i	i	i	i	55	i
C[C@@H]1CN([C@H](C)CO)C(=O)c2cccc(NC(=O)C3CCOCC3)c2O[C@@H]1CN(C)Cc1ccc2c(c1)OCO2	i	nt	i	i	nt	i
COc1ccc(S(=O)(=O)Nc2ccc3c(c2)CC(=O)N([C@@H](C)CO)C[C@H](C)[C@H](CN(C)Cc2ccncc2)O3)cc1	i	nt	i	i	nt	nt
SMILES	ERAP1 HTS inh	MITF act	esBAF inh	Cneo AK release	Wnt act	Env fusion inh
Cc1ccc(S(=O)(=O)N2CCC(C(=O)Nc3ccc(S(=O)(=O)N4CCOCC4)cc3)CC2)cc1	i	i	i	i	i	i
CCN1[C@@H]2Cn3c(ccc(-c4cccc(F)c4)c3=O)[C@H]1[C@@H](C(=O)NCC1CC1)[C@@H]2CO	i	nt	i	i	nt	nt
Cc1ccc2c(C)c(C(=O)N3CCN(Cc4ccc5c(c4)OCO5)CC3)oc2c1C	i	i	78.8	i	i	i
CC(C)C(OC(=O)c1ccccc1)c1nccc2ccccc12 (centres undefined)	i	i	72	i	i	i
COCc1cc(N2CCOCC2)nc(SCc2ccc(Cl)cc2)n1	i	i	nt	nt	i	i
Clc1ccccc1Cn1nnc(-c2cccs2)n1	nt	i	56.0	i	nt	nt
CCC(=O)Nc1ccc2c(c1)C(=O)N(C)C[C@H](OC)[C@@H](C)CN[C@H](C)CO2	i	nt	i	83.8	nt	nt
O=C(c1cccc(F)c1)N1CCCCN2[C@H](CO)[C@@H](c3ccc(-c4ccncc4)cc3)[C@H]2C1	i	nt	nt	i	nt	nt
O=C(Nc1ccccc1)C(=O)Nc1cccnc1	i	i	i	i	41.3	i
CC(=O)OCCCN1c2ccccc2Nc2nnc(-c3ccccc3)cc21	nt	98.4	?	i	nt	nt
CCN(Cc1ccncc1)C(=O)c1cc(COc2ccc(F)cc2Cl)on1	i	i	i	i	i	i
COc1ccccc1-c1cnn2c(NC3CCCC3)cc(C)nc12	i	139.9	61.8	i	i	i
C[C@H](CO)N1C[C@H](C)[C@H](CN(C)C(=O)Nc2ccc3c(c2)OCO3)Oc2ccc(NS(=O)(=O)c3cccs3)cc2CC1=O	i	nt	i	i	nt	i
CC(CCc1ccccc1)NCc1cccc2ccccc12 (centres undefined)	i	nt	i	i	i	65.8
CN(C)c1ccc2nc3ccc(=[N+](C)C)cc-3sc2c1	i	i	nt	nt	i	85
COc1ccccc1N1CCN(C2=Nc3cccc4cccc2c34)CC1	i	94.6	i	i	i	i
O=C(C[C@H]1CC[C@H]2[C@@H](COC[C@@H](O)CN2Cc2cccc(Cl)c2)O1)NCC1CCCCC1	nt	nt	i	i	nt	i
Cc1ccc(/C=C/C(=O)Nc2nc3ccccc3[nH]2)cc1	nt	107	nt	nt	i	i
O=C(C[C@H]1CC[C@H]2[C@@H](COC[C@@H](O)CN2Cc2cccc(F)c2)O1)NCCc1ccncc1	i	nt	i	i	nt	nt
COCC#Cc1ccc2c(c1)O[C@H](CN(C)S(=O)(=O)c1ccc(OC)cc1)[C@@H](C)CN([C@H](C)CO)S2(=O)=O	i	nt	i	i	nt	nt
COc1ccc(NC(=O)Nc2ccc3c(c2)C(=O)N([C@@H](C)CO)C[C@H](C)[C@@H](CN(C)S(=O)(=O)c2ccc(C)cc2)OCCCC[C@@H](C)O3)cc1	i	nt	i	i	nt	i
CCCc1cc(=O)oc2c(CN3CCN(C)CC3)c(O)ccc12	34.5	i	i	i	i	i
O=c1c(-c2ccc3c(c2)OCCO3)coc2cc(OC3OC(CO)C(O)C(O)C3O)ccc12 (centres undefined)	i	94	i	i	42	i
CC1CCN(CC(=O)Nc2ccc(Br)cc2[N+](=O)[O-])CC1	i	i	i	i	i	i
CC(C)CC#Cc1cnc2c(c1)C(=O)N([C@@H](C)CO)C[C@@H](C)[C@H](CN(C)Cc1ccccc1C(=O)O)O2	i	nt	i	i	nt	i
